Screening results as filed in PubChem.
procasp7 counter: procaspase-7 activators, primary screen, counter-screen for procaspase-3 activator project, biochemical, absorbance, HTS, human | Caspase-7 (Homo sapiens), P55210 | recombinant procaspase-7, Ac-DEVD-pNA absorbance 405 nm; D23A/D198A/D206A triple mutant, cannot self-cleave; scale: DMSO 0, 5 µM enzyme 100 | activation, % at 8.5 µM | hit rate 0.093% among 330,000;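 active = percent activation above the screen-wide mean plus 3 SD, cut at about 25% in these data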
Target sequence (P55210 whole entry D23A/D198A/D206A): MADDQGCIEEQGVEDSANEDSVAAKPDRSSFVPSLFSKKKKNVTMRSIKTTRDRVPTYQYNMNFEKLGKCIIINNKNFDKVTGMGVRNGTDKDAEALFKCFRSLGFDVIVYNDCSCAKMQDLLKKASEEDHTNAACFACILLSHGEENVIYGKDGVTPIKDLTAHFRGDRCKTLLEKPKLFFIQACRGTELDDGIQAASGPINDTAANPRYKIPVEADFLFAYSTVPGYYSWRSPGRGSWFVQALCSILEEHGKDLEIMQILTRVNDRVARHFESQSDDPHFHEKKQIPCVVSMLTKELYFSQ
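Assay system: Uncleavable procaspase-7 mutant enzyme / Input: 2 µM procaspase-7 mutant as dispensed / Dosing: single nominal 8.5 µM compound dose, 0.8% DMSO final / Timing: 1 h enzyme–compound preincubation and 2 h substrate reaction, both 25 °C / Detection: p-Nitroaniline absorbance at 405 nm, read at 0 and 120 min / Replication: singlicate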
procasp3 activ: activators of human procaspase-3 D3A mutant, primary screen, biochemical, absorbance, PC-3 D3A mutant, single concentration. activation, % at 8.5 µM. recombinant procaspase-3 D3A, Ac-DEVD-pNA absorbance 405 nm. hit rate 0.11% among 330,000. AID 463141, 2010. Caspase-3 (Homo sapiens), P42574;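 active = activation above the mean of all tested compounds plus 3 SD, cut at about 21% in these data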;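 note: 0% = DMSO alone and 100% = DMSO wells spiked with extra 5 µM PC-3 D3A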
Target sequence (P42574 whole entry D9A/D28A/D175A): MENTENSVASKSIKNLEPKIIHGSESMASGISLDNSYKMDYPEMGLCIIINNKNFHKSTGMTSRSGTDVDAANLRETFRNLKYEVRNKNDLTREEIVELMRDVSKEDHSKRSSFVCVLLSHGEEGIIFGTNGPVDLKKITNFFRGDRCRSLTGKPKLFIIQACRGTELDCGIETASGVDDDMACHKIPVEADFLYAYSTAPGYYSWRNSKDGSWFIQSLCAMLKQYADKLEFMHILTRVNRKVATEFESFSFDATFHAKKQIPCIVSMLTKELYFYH
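Test system: Procaspase-3 D3A mutant, all three cleavage aspartates alanine | Dosing: Single dose, 8.5 µM nominal compound, 0.8% DMSO | Schedule: 1 h preincubation, 2 h reaction | Technique: 405 nm absorbance of p-nitroaniline, reads at 0 and 120 min | Repeats: One well per compound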
PLCg1 inh: PLC-gamma1 enzyme inhibitors, primary screen, biochemical, fluorescence, purified enzyme | 1-phosphatidylinositol 4,5-bisphosphate phosphodiesterase gamma-1 (Homo sapiens), P19174 | inhibition, % at 12.2 µM | fluorogenic substrate | hit rate 0.84% among 370,000 | AID 720700, 2013; in the data active = inhibition above about 9.5%
PLCb3 inh: human PLC-beta3 inhibitors, primary screen, biochemical, fluorescence | 1-phosphatidylinositol 4,5-bisphosphate phosphodiesterase beta-3 (Homo sapiens), Q01970 | Purified PLC-beta3, fluorogenic substrate | inhibition, % at 12.2 µM | hit rate 0.18% among 370,000 | AID 720704, 2013; in the data active = inhibition above about 11%;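 note: 0% = median of compound wells on plate and 100% = full blocker control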
HGIII-sPLA2 inh: human group III sPLA2 inhibitors, primary screen, biochemical, QFRET, BODIPY PC-A2 liposome substrate; Group 3 secretory phospholipase A2 (Homo sapiens), Q9NZ20; QFRET BODIPY PC-A2 liposome hydrolysis, fluorescence; inhibition, % at 12.2 µM; hit rate 0.56% among 370,000;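 active = inhibition above mean plus 3 SD of compounds lying within the high and low control bounds, cut at about 19% in these data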;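 note: 0% = median of test compound wells and 100% = no enzyme DMSO wells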
hGIII sPLA2 conf: human group III sPLA2 inhibitors, confirmation, biochemical, QFRET, triplicate | shares compounds with HGIII-sPLA2 inh | recombinant hGIII-sPLA2, BODIPY PC-A2 QFRET fluorescence | inhibition, % at 12.2 µM | hit rate 34% among 2,000 | AID 743280, 2014;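 active = mean inhibition across triplicates above the hit cutoff set in the earlier primary screen, cut at about 19% in these data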;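 note: 0% = enzyme with DMSO and 100% = DMSO wells lacking enzyme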
535nm interf: 535nm fluorescence optical interference, confirmation, artefact control for HGIII-sPLA2 inhibitor project, biochemical, QFRET | shares compounds with HGIII-sPLA2 inh | BODIPY FL product fluorescence interference | inhibition, % at 12.2 µM | hit rate 8.5% among 2,000 | AID 743282, 2014;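 active = average inhibition above the solvent-only control mean plus 3 SD, cut at about 6% in these data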;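 note: 0% = DMSO with substrate plus product and 100% = DMSO with substrate alone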
BODIPY interf DR: 535nm fluorescence optical interference, dose response, artefact control for HGIII-sPLA2 inhibitor project, biochemical, QFRET. shares compounds with HGIII-sPLA2 inh. BODIPY FL product fluorescence interference, cell-free. IC50, µM. 240 tested, under 10 active. AID 743455, 2014;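 active = IC50 at or below 10 µM; inactive = IC50 above 10 µM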
* hit, by the source's call; i = inactive; x = no result shown. In the library only some 1.6% were active in any assay of this set; here they are far more common.

SMILES	procasp7 counter	procasp3 activ	PLCg1 inh	PLCb3 inh	HGIII-sPLA2 inh	hGIII sPLA2 conf	535nm interf	others
O=C(N/N=C/c1cc(Br)cc(Br)c1O)c1cccc(N2CCCC2=O)c1	-39.1	-35.0	-25.2	-43.6	28.3*	23.8*	4.0
O=C1C=CC(=O)N1c1ccc2c(c1)C(NC(=O)C(F)(F)F)c1ccccc1-2 (stereo unspecified)	x	x	-4.2	-3.6	19.4*	4.2	-4.3
Oc1ccccc1C=NNC(=S)Nc1ccc(F)cc1	x	x	-116.2	-141.9	32.0*	33.2*	12.7*
CC(C)c1ccccc1NS(=O)(=O)N(C)C	-16.0	0.1	0.4	2.5	3.0	x	x
CC1(C)Cc2cccc(OCC(=O)Nc3ccc(S(N)(=O)=O)cc3)c2O1	7.9	-2.9	3.3	1.7	-2.5	x	x
NC(N)=NS(=O)(=O)c1ccc(NC(=S)NC(=O)/C=C/c2ccc(F)cc2)cc1	9.7	4.9	7.5	-6.7	22.1*	4.5	-4.9
COc1ccc2c(c1)cc(C(=O)N/N=C/c1c(O)c(C(=O)O)cc3ccccc13)n2C	-56.7	-26.3	i	i	19.2*	16.5	2.1
O=C(OCC(=O)N1CCCC1=O)c1ncc(Cl)c(Cl)c1Cl	-0.5	4.5	3.3	2.2	2.9	x	x
Cc1c(Cl)c(C(=O)NNC(=S)Nc2ccc(F)cc2)nn1C	-2.7	4.5	2.7	2.4	33.7*	40.6*	4.8	BODIPY interf DR=>122
CCCOc1ccc(C(=O)NC(=S)Nc2nc3ccccc3s2)cc1	-1.7	-4.0	6.3	2.3	26.0*	1.9	-1.9
COc1cc2c(cc1OC)C(COc1ccc([N+](=O)[O-])cc1)N(C(C)=O)CC2 (stereo unspecified)	3.9	-1.3	0.7	-12.2	2.1	x	x
COc1ccc(C(=O)NNC(=O)COc2ccc(Cl)cc2)c(OC)c1	-2.6	2.0	-2.8	-8.4	25.4*	12.4	-6.8
O=C(CSc1nc2ccccc2c(=O)n1-c1ccc(SC(F)F)cc1)Nc1ccc(N2CCOCC2)cc1	1.6	5.3	-0.9	2.2	20.5*	5.0	-8.0
O=C1NC(=S)N(C(=O)c2ccc(F)cc2)/C1=C/c1cccnc1	-0.5	-17.3	-1.3	-7.6	20.4*	0.3	-1.0
Cc1cccc2sc(NC(=O)c3cccc(S(=O)(=O)N4CCc5ccccc54)c3)nc12	2.9	-1.7	-0.4	0.7	-7.9	x	x
O=C(Nc1ccc(Br)cc1)c1cccc(OC(=S)N2CCOCC2)c1	9.6	8.1	1.5	-2.9	4.6	x	x
CC(OC(=O)c1ccccn1)C(=O)Nc1ccc(C(F)(F)F)cc1 (stereo unspecified)	4.8	3.6	-0.6	-4.7	0.9	x	x
CC(=O)C1=CCC(c2ccc(F)cc2)N(S(=O)(=O)c2ccc(C)cc2)C1 (stereo unspecified)	x	x	-2.5	-0.9	-3.0	x	x
Cc1cc(C(=O)NCC23CC4CC(CC(C4)C2)C3)c(C)o1	5.5	1.8	x	x	x	x	x
Cc1ccc(CS(=O)Cc2ccc(C(=O)NCc3ccccc3Cl)o2)cc1 (stereo unspecified)	-0.2	5.6	1.7	-9.6	-7.0	x	x
NS(=O)(=O)c1cccc(NC(=O)c2cccs2)c1	-4.5	0.4	3.8	-8.1	21.2*	2.8	-4.3
CN(C)c1ccc(/C=C/CNC[C@H]2O[C@@H](n3ccc(N)nc3=O)[C@H](O)[C@@H]2O)cc1	x	x	-2.9	-2.5	1.2	x	x
CNc1nn(-c2cccc(Cl)c2)nc1N	-22.5	-7.3	4.7	-5.0	21.6*	35.2*	2.6	BODIPY interf DR=>122
O=C(/C=C/c1cccs1)Nc1ccncc1	0.7	-6.8	2.6	1.8	10.0	x	x
CCOC(=O)c1c(-c2ccccc2)c2cc(OC)ccc2n1CCCN(C)C	-0.5	-0.5	-385.4	-495.4	-19.0	x	x
SMILES	procasp7 counter	procasp3 activ	PLCg1 inh	PLCb3 inh	HGIII-sPLA2 inh	hGIII sPLA2 conf	535nm interf	others
Cc1cc(F)ccc1-c1cc(C(=O)NC(C)C)[nH]n1	x	x	0.7	2.3	2.3	x	x
CCCCn1c(=O)nc2n(-c3ccc(Cl)cc3)c3ccccc3cc-2c1=O	-5.7	-2.3	-40.6	-54.7	24.8*	0.0	-7.8
COC(=O)[C@]12C[C@H](CC(=O)NCc3cccs3)C(=O)N(Cc3ccc4c(c3)OCO4)C1=C[C@H](C(C)C)O[C@@H]2C1CC1	x	x	-0.2	1.8	-6.1	x	x
CCCNC(=O)c1ccc2c(=O)c(O)c(-c3ccc(F)cc3)[nH]c2c1	-4.0	6.7	x	x	x	x	x
Nc1c(C(=O)N/N=C/c2ccc(Cl)cc2)cnn1-c1ccccc1	0.5	-1.1	-3.1	-8.6	5.0	x	x
Cn1c2ccccc2c(=O)c2c(=O)n(C3CCCCC3)c(-c3ccco3)nc21	8.6	-2.1	-40.3	-56.0	27.9*	12.2	-42.3
O=C(O)c1ccccc1C(=O)Nc1ccc(Nc2ccc([N+](=O)[O-])cc2[N+](=O)[O-])cc1	-5.2	-2.1	2.9	3.0	21.8*	18.4	-2.0
COc1ccc(C(=O)NC(=S)NNC(=O)c2cccc(C)c2)cc1	-20.8	-7.6	-3.4	-9.8	27.2*	38.5*	-7.2	BODIPY interf DR=>122
CC1(C(=O)Nc2ccc(Cl)cc2)Cc2c(-c3ccc(C(N)=O)cc3)ccnc2O1 (stereo unspecified)	x	x	1.6	-3.0	4.5	x	x
Oc1ccccc1/C=N/NC(=S)NCCc1ccccc1	x	x	-113.0	-167.9	19.6*	21.3*	7.3*
O=C(NC(=S)NCCN1CCOCC1)c1ccc(F)cc1	7.0	-6.8	2.8	1.9	10.8	x	x
O=C(Nc1ccc([N+](=O)[O-])c(NC(=O)c2cccnc2)c1)c1cccnc1	8.6	-2.6	0.2	0.0	6.0	x	x
Cc1ccc(NC(=S)NNC(=O)c2nnn(-c3ccccc3)c2C)cc1	-9.6	5.1	6.0	1.4	36.1*	31.1*	-3.3	BODIPY interf DR=>122
CC(NC(=O)NC(=O)c1cccc(Cl)c1)c1ccccc1 (stereo unspecified)	-11.3	-4.5	1.2	-4.0	2.0	x	x
CCCn1c(O)c(N=NC(=O)c2ccco2)c2ccccc21	-0.1	-0.4	1.5	2.4	20.9*	-1.5	-5.7
Cc1ccc(NC(=O)CCCSc2nc3ccccc3[nH]2)cc1	5.5	10.7	0.6	1.2	-8.3	x	x
